Screening data (PubChem BioAssay)
Env fusion inh – HIV envelope-mediated fusion inhibition; HeLa-JRFL Env/CEM21 cell fusion, luciferase; inhibition, % at 12.3 µM; hit rate 1.1% among 360,000; AID 651610;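 active means mean replicate inhibition score of at least 50 and every replicate individually at or above 50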;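 further: 0% = plate neutral controls and 100% = maraviroc near 300 nM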
Cneo AK release – Cryptococcus neoformans lysis via adenylate kinase release | AID 651654 | hit rate 0.2% among 360,000 | C. neoformans lysis, adenylate kinase release luminescence, 4 h; normalised: neutral wells 0, clomiphene wells 100 | lysis activity, % at 15 µM;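 active means mean lysis activity across replicates of at least 80%, whatever share of replicates individually reach that level; inactive means mean lysis activity below 80%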
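read-out = cell lysis signal | test system = log-phase Cryptococcus neoformans yeast cells | input = cells at 5 × 10^6 per mL | medium = fresh YPD growth medium | signal = luminescent adenylate kinase detection reagent | timing = 4 h at 37 °C static, read 1 h later | dosing = single dose | controls = Clomiphene as positive lysis control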
esBAF inh – SWI/SNF esBAF complex inhibition; mouse ES cells, Bmi1-luciferase knock-in reporter, 24 h; 100% = twice the neutral-well signal; reporter increase, % at 12.5 µM; hit rate 2% among 350,000; AID 602393; in the data active means activation above about 40%;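 further: 0% = median of the plate's neutral control wells and 100% = double that signal; a rise in the Bmi1 reporter signal indicates esBAF inhibition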
MITF act – activators of MITF-driven TRPM1 promoter activity in SK-MEL-5 cells | SK-MEL-5 TRPM1-promoter luciferase, 24 h; % of positive control, neutral wells = 0 | activation, % at 12.5 µM | hit rate 0.75% among 300,000 | AID 588334;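 active means mean activation of at least 80% with every replicate also reaching 80%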;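 further: 0% = neutral control wells and 100% = parthenolide positive control wells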
Wnt bcat act – activators of Wnt/beta-catenin signaling. AID 743398. Wnt/beta-catenin reporter cell assay, activator, plate reader. activation, % at 9.35 µM. hit rate 1.2% among 300,000; in the data active means activation above about 30%, passing the limit was not always enough;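 further: 0% = neutral control wells and 100% = positive control wells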
ERAP1 inh – blocks human ERAP1 aminopeptidase activity; Q9NZ08; recombinant ERAP1, Leu-AMC fluorescence, 60 min; inhibition, % at 10.7 µM; hit rate 0.15% among 340,000;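 active means mean replicate inhibition of at least 30%, or all replicates individually reaching that 30% level; inactive means mean below 30% and not every replicate reaching it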;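 further: 0% = neutral control wells and 100% = L-leucinethiol positive control wells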
Target sequence (Q9NZ08 whole entry, looked up): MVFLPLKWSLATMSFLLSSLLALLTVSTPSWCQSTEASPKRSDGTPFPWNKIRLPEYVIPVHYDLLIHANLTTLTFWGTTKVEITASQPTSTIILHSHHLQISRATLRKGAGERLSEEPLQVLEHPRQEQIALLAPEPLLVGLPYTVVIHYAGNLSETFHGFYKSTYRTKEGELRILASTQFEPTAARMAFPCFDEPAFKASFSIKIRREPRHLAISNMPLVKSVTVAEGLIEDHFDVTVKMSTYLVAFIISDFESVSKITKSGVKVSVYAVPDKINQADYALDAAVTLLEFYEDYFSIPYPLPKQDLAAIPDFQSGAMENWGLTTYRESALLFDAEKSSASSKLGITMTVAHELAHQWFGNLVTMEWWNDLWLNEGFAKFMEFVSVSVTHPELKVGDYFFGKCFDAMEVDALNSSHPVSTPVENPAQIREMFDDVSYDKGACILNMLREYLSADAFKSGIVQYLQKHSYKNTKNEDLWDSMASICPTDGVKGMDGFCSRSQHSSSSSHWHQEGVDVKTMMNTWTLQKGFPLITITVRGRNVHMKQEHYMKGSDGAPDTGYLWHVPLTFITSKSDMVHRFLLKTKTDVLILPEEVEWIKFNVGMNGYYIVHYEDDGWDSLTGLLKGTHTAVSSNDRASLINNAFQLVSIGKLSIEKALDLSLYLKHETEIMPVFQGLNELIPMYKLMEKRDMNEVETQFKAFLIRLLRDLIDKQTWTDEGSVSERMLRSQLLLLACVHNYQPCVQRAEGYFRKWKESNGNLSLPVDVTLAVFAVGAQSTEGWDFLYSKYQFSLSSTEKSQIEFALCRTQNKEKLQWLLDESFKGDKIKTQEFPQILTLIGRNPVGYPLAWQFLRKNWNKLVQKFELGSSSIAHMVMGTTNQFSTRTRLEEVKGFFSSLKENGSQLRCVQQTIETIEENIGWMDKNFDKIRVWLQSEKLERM
* marks the source's active call; other numbers are inactive results; [ ] = another dose, or the depositor's remark. A selection: hits, their analogues and other compounds. The true share with any hit is near 3.5%.

Screening CC(=O)Oc1ccc2occ(C(=O)c3cccs3)c2c1 returned Env fusion inh -203, Cneo AK release -1, esBAF inh 60*, MITF act 56 and Wnt bcat act 80*.
`CCOc1ccccc1C(=O)Nc1cccc(-c2ccc(N3CCOCC3)nn2)c1` gave Env fusion inh -44, esBAF inh 63*, MITF act 111*, Wnt bcat act inconclusive and ERAP1 inh 0.
Screening O=C(Cc1ccccc1)N[C@H]1C=C[C@@H](CC(=O)N2CCOCC2)O[C@H]1CO returned Env fusion inh 2[16.7 µM], Cneo AK release 93*, esBAF inh 4 and ERAP1 inh -2.
For COCC(=O)NC[C@H]1N[C@H](CO)[C@@H]1c1ccc(C2=CCCC2)cc1 the results were Cneo AK release 108* and esBAF inh -3.
Screening O=S1(=O)N=C(N2CCN(c3ccc(F)cc3)CC2)c2ccccc21 returned Env fusion inh -98, Cneo AK release 3, esBAF inh 46* and MITF act 29.
Screening N#C/C(=N\Nc1ccc(F)cc1)C(=O)C1CC1 returned Env fusion inh 4, Cneo AK release 1, Wnt bcat act 10 and ERAP1 inh 0.
COc1ccc(/C(N)=N/OC(=O)C2CCCCC2)cc1OC was read as Env fusion inh -71, Cneo AK release -5, esBAF inh 51*, MITF act 88*, Wnt bcat act 26 and ERAP1 inh 0.
C[C@@H]1CCCCO[C@H](CN(C)C(=O)Nc2ccc(F)cc2)[C@@H](C)CN([C@H](C)CO)C(=O)c2cc(NC(=O)Nc3ccc(F)cc3)ccc2O1 was read as Env fusion inh -31[16.7 µM], Cneo AK release 4, esBAF inh -4 and ERAP1 inh 4.
`CC(=O)Nc1ccc(OS(=O)(=O)c2ccccc2C)cc1` gave Env fusion inh 13, MITF act 9, Wnt bcat act 1 and ERAP1 inh -6.
`c1ccc(CN2CCN(c3ncnc4c3[nH]c3ccccc34)CC2)cc1` gave Cneo AK release -2, esBAF inh -13 and MITF act -47.
For CCC(=O)N(C)C[C@@H]1Oc2cc(-c3ccccc3OC)ccc2S(=O)(=O)N([C@H](C)CO)C[C@@H]1C the results were Env fusion inh -16[16.7 µM], Cneo AK release -1, esBAF inh 0 and ERAP1 inh 1.
COc1ccc(NC(=O)N(C)C[C@@H]2Oc3ccc(NC(=O)Nc4cccc5ccccc45)cc3CC(=O)N([C@H](C)CO)C[C@H]2C)cc1 was read as Env fusion inh 3[16.7 µM], Cneo AK release 61, esBAF inh -4 and ERAP1 inh -5.
`COc1ccc(/C(N)=N/OC(=O)/C=C/c2ccccc2)cc1` gave Env fusion inh -2, Cneo AK release -1, esBAF inh 27, MITF act 27, Wnt bcat act inconclusive and ERAP1 inh 6.
Screening Brc1ccc(OCCCOc2cccc3cccnc23)cc1 returned Env fusion inh 3, Cneo AK release 17, esBAF inh 72*, Wnt bcat act 4 and ERAP1 inh 1.
Screening CSc1ccccc1OCc1cc(C(=O)N(C)Cc2ccncn2)no1 returned Env fusion inh -51, Cneo AK release -3, MITF act 117*, Wnt bcat act 16 and ERAP1 inh -5.
O=C(Nc1ccccc1)N[C@@H]1CC[C@@H](CCNC(=O)c2ccccc2F)O[C@H]1CO was read as Env fusion inh -10[16.7 µM], Cneo AK release 107*, esBAF inh 3 and ERAP1 inh 4.
`CCOC(=O)c1sc(=NC(=O)c2ccc(OC)c(OC)c2)n(C)c1C` gave Cneo AK release -1, esBAF inh 38, MITF act 68, Wnt bcat act 12 and ERAP1 inh 2.
C[C@@H]1CN([C@@H](C)CO)S(=O)(=O)c2ccc(-c3ccc(F)cc3)cc2O[C@H]1CN(C)C(=O)C1CCCCC1 was read as Env fusion inh 67*[16.7 µM], Cneo AK release 0, esBAF inh 0 and ERAP1 inh 2.
O=S(=O)(N[C@@H]1CC[C@H](CCn2cc(-c3ccc(F)cc3)nn2)O[C@@H]1CO)c1ccccc1F was read as Env fusion inh -17[16.7 µM], Cneo AK release 6, esBAF inh 5 and ERAP1 inh 0.
O=C(Nc1ccc2c(c1)OCO2)c1cc(-c2cccc(O)c2)on1 was read as Env fusion inh -11, Cneo AK release -1, esBAF inh 43*, MITF act 115*, Wnt bcat act 21 and ERAP1 inh -2.
`C=CCN1C(=O)/C(=C/c2ccc(OC)cc2)S/C1=N/c1nccs1` gave Env fusion inh -4, MITF act 18 and Wnt bcat act -3.
Screening COc1cccc(OCCn2cc(C(=O)c3ccco3)c3ccccc32)c1 returned Env fusion inh 66*, Cneo AK release -5, esBAF inh -1, MITF act 5 and Wnt bcat act -2.
`O=C(COC(=O)Cn1cnc2ccccc21)Nc1cc(S(=O)(=O)N2CCOCC2)ccc1Cl` gave Env fusion inh 3, Cneo AK release -11, esBAF inh -4, MITF act -5 and Wnt bcat act -1.
For COc1ccc(-c2cc(C(=O)Nc3cc(Cl)ccc3O)no2)cc1 the results were Env fusion inh -31, Cneo AK release -1, esBAF inh inconclusive, MITF act 113*, Wnt bcat act 14 and ERAP1 inh 1.
For O=C(COc1ccc(Br)cc1Cl)NC(=S)Nc1ccccn1 the results were Env fusion inh -372, Cneo AK release -5, esBAF inh 50*, MITF act 77, Wnt bcat act 24 and ERAP1 inh 4.
For O=[N+]([O-])c1ccccc1S(=O)(=O)Nc1cccc(-c2ccc(N3CCCC3)nn2)c1 the results were Env fusion inh -22, Cneo AK release -1, esBAF inh 34, MITF act 27, Wnt bcat act 2 and ERAP1 inh 3.
Cc1cccc(C(=O)OCC(=O)c2c(N)n(CC(C)C)c(=O)n(C)c2=O)c1O was read as Env fusion inh 60*, MITF act -5, Wnt bcat act -3 and ERAP1 inh -4.
For COc1ccc(-c2coc3cc(O)ccc3c2=O)cc1OC the results were Cneo AK release 0, esBAF inh 59* and MITF act 39.
Screening COC(=O)c1cccc(-n2sc3ccccc3c2=O)c1 returned Env fusion inh 16, Cneo AK release -1, esBAF inh 28, MITF act 27, Wnt bcat act 21 and ERAP1 inh 86*.
Cc1csc(NC(=O)c2sccc2C)n1 was read as Env fusion inh -37, Cneo AK release -3, esBAF inh 2, MITF act 30, Wnt bcat act 48* and ERAP1 inh 1.
